In ChEMBL document CHEMBL2021849, “Synergistic TRAIL sensitizers from Barleria alluaudii and Diospyros maritima” (J Nat Prod, 2012):

Key:
ACHN [1] = assay: Ratio of EC50 for human ACHN cells to EC50 for human ACHN cells in presence of 40 ng/ml TRAIL; type: functional
How it was run: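 Synergy taken as the ratio of the two EC50 values read from ACHN cell death curves, one run without TRAIL and one with 40 ng/mL TRAIL. Treatment lasted 20–24 h.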

ACHN [2] = assay: Cytotoxicity against human ACHN cells assessed as cell death after 20 to 24 hrs by XTT assay; type: functional, cell-based
ACHN [3] = assay: Cytotoxicity against human ACHN cells assessed as cell death after 20 to 24 hrs by XTT assay in presence of 40 ng/ml TRAIL; type: functional, cell-based

| SMILES | Ratio EC50 (ACHN [1]) | EC50 (ACHN [2]) [µM] | EC50 (ACHN [3]) [µM] |
| --- | --- | --- | --- |
| CC(C)=CC[C@]12O[C@H]1C(=O)c1ccccc1C2=O | 2.4 | 39.7 | 16.7 |
| CC(C)=CC[C@]12O[C@H]1C(=O)c1cccc(O)c1C2=O | 1.4 | 6.4 | 4.7 |
| C[C@@H]1CC(=O)c2c(O)cccc2[C@@H]1O |  | > 60 | > 60 |
| CC1=CC(=O)c2c(ccc(C(C)c3ccc4c(c3O)C(=O)C=C(C)C4=O)c2O)C1=O |  | > 30 | > 30 |
| CC1=CC(=O)c2c(ccc(-c3ccc4c(c3O)C(=O)C=C(C)C4=O)c2O)C1=O [ELLIPTINONE] | 3.5 | 13.2 | 3.8 |
| CC1=CC(=O)c2c(O)ccc(-c3ccc(O)c4c3C(=O)C(C)=CC4=O)c2C1=O [MARITINONE] | 3.8 | 5.8 | 1.5 |
| CC1=CC(=O)c2c(O)cccc2C1=O [PLUMBAGIN] | 2 | 7.3 | 3.7 |
| Cc1ccc2c(c1)C(=O)c1ccccc1C2=O [TECTOQUINONE] |  | > 50 | > 50 |
